# Assay results taken from ChEMBL document CHEMBL1770062, “Synthesis and in vitro antitumor activity of new butenolide-containing dithiocarbamates” (Bioorg Med Chem Lett, 2011).
# Tests used:
# Type in all cases: functional, cell-based
# [1] = Antitumor activity against human EC9706 cells after 72 hrs by MTT assay
# In short: (§1)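 Cells in RPMI 1640 with 10% FBS, 2 mm glutamine, penicillin and streptomycin were seeded at 5 × 10³ per well in 96-well plates. After 24 h at 37 °C the medium was replaced with medium holding compound at several concentrations, and cells were exposed for 72 h. MTT (5 mg/mL stock in PBS) was added for 4 h at 37 °C, formazan was dissolved in DMSO and absorbance read at 490 nm. IC50 was taken from dose–response curves, at least three independent experiments, mean ± SE.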
# HeLa = test: Antitumor activity against human HeLa cells after 72 hrs by MTT assay; in short: as §1
# PC-3 = test: Antitumor activity against human PC3 cells after 72 hrs by MTT assay; in short: as §1
# [2] = Antitumor activity against human SPC-A1 cells after 72 hrs by MTT assay; in short: as §1
# MCF7 = test: Antitumor activity against human MCF7 cells after 72 hrs by MTT assay; in short: as §1
# [3] = Homo sapiens, EC9706, 72 h, read-out: IC50
# [4] = Homo sapiens, HeLa, 72 h, read-out: IC50
# [5] = Homo sapiens, PC-3, 72 h, read-out: IC50
# [6] = Homo sapiens, SPCA1, 72 h, read-out: IC50
# [7] = Homo sapiens, MCF7, 72 h, read-out: IC50
smiles,measurement,setting,value
CN(C)C(=S)SCC1=CCOC1=O,IC50,[1]; [3],182 µM
same,IC50,HeLa; [4],114 µM
same,IC50,PC-3; [5],147 µM
same,IC50,[2]; [6],> 50 µg/mL
same,IC50,MCF7; [7],> 50 µg/mL
Cc1ccc(N2C(=S)SCC23COC(=O)C3)cc1 (centres undefined),IC50,[1]; [3],> 50 µg/mL
same,IC50,HeLa; [4],> 50 µg/mL
same,IC50,PC-3; [5],98.1 µM
same,IC50,[2]; [6],> 50 µg/mL
same,IC50,MCF7; [7],> 50 µg/mL
CN1CCN(C(=S)SCC2=CCOC2=O)CC1,IC50,[1]; [3],14.3 µM
same,IC50,HeLa; [4],0.77 µM
same,IC50,PC-3; [5],40.5 µM
same,IC50,[2]; [6],53.7 µM
same,IC50,MCF7; [7],86.5 µM
O=C1CC2(CO1)CSC(=S)N2c1ccccc1O (centres undefined),IC50,[1]; [3],> 50 µg/mL
same,IC50,HeLa; [4],> 50 µg/mL
same,IC50,PC-3; [5],> 50 µg/mL
same,IC50,[2]; [6],> 50 µg/mL
same,IC50,MCF7; [7],> 50 µg/mL
CCNC(=S)SCC1=CCOC1=O,IC50,[1]; [3],44.4 µM
same,IC50,HeLa; hela,Not Active
same,IC50,PC-3; [5],30.6 µM
same,IC50,[2]; spc-a1,Not Active
same,IC50,MCF7; [7],80.1 µM
O=C1CC2(CO1)CSC(=S)N2c1ccc(F)cc1 (centres undefined),IC50,[1]; [3],> 50 µg/mL
same,IC50,HeLa; [4],> 50 µg/mL
same,IC50,PC-3; [5],> 50 µg/mL
same,IC50,[2]; [6],> 50 µg/mL
same,IC50,MCF7; [7],> 50 µg/mL
O=C1OCC=C1CSC(=S)NC1CC1,IC50,[1]; [3],53.6 µM
same,IC50,HeLa; [4],24.1 µM
same,IC50,PC-3; [5],117 µM
same,IC50,[2]; [6],57.5 µM
same,IC50,MCF7; [7],94.9 µM
O=C1C=C(CSC(=S)N2CCCC2)CO1,IC50,[1]; [3],106 µM
same,IC50,HeLa; [4],> 50 µg/mL
same,IC50,PC-3; [5],> 50 µg/mL
same,IC50,[2]; [6],60 µM
same,IC50,MCF7; [7],169 µM
CN1CCN(C(=S)SCC2=CC(=O)OC2)CC1,IC50,[1]; [3],35.8 µM
same,IC50,HeLa; [4],> 50 µg/mL
same,IC50,PC-3; [5],> 50 µg/mL
same,IC50,[2]; [6],> 50 µg/mL
same,IC50,MCF7; [7],> 50 µg/mL
O=C1C=C(CSC(=S)N2CCOCC2)CO1,IC50,[1]; [3],> 50 µg/mL
same,IC50,HeLa; [4],> 50 µg/mL
same,IC50,PC-3; [5],> 50 µg/mL
same,IC50,MCF7; [7],> 50 µg/mL
CCN(CC)C(=S)SCC1=CCOC1=O,IC50,[1]; [3],136 µM
same,IC50,HeLa; [4],1.39 µM
same,IC50,PC-3; [5],57.1 µM
same,IC50,[2]; [6],87 µM
same,IC50,MCF7; [7],121 µM
Cc1ccc(NC(=S)SCC2=CCOC2=O)cc1,IC50,[1]; [3],91 µM
same,IC50,HeLa; [4],5.44 µM
same,IC50,PC-3; [5],93.5 µM
same,IC50,[2]; [6],63.8 µM
same,IC50,MCF7; [7],97.4 µM
CCN(CC)C(=S)SCC1=CC(=O)OC1,IC50,[1]; [3],> 50 µg/mL
same,IC50,HeLa; [4],21 µM
same,IC50,PC-3; [5],> 50 µg/mL
same,IC50,[2]; [6],57.1 µM
same,IC50,MCF7; [7],> 50 µg/mL
O=C1OCC=C1CSC(=S)Nc1ccc(Cl)cc1,IC50,[1]; ec9706,Not Active
same,IC50,HeLa; hela,Not Active
same,IC50,PC-3; pc-3,Not Active
same,IC50,[2]; spc-a1,Not Active
same,IC50,MCF7; mcf7,Not Active
CN(Cc1ccccc1)C(=S)SCC1=CC(=O)OC1,IC50,[1]; [3],> 50 µg/mL
same,IC50,HeLa; [4],> 50 µg/mL
same,IC50,PC-3; [5],> 50 µg/mL
same,IC50,[2]; [6],> 50 µg/mL
same,IC50,MCF7; [7],> 50 µg/mL
O=C1CC2(CO1)CSC(=S)N2C1CC1 (centres undefined),IC50,[1]; [3],> 50 µg/mL
same,IC50,HeLa; [4],28.7 µM
same,IC50,PC-3; [5],> 50 µg/mL
same,IC50,[2]; [6],> 50 µg/mL
same,IC50,MCF7; [7],> 50 µg/mL
O=C1OCC=C1CSC(=S)NC1CCCCC1,IC50,[1]; [3],> 50 µg/mL
same,IC50,HeLa; [4],150 µM
same,IC50,PC-3; [5],> 50 µg/mL
same,IC50,[2]; [6],> 50 µg/mL
same,IC50,MCF7; [7],180 µM
O=C1CC2(CO1)CSC(=S)N2Cc1ccccc1 (centres undefined),IC50,[1]; [3],> 50 µg/mL
same,IC50,HeLa; [4],> 50 µg/mL
same,IC50,PC-3; [5],> 50 µg/mL
same,IC50,[2]; [6],> 50 µg/mL
same,IC50,MCF7; [7],> 50 µg/mL
CNC(=S)SCC1=CCOC1=O,IC50,[1]; [3],85.4 µM
same,IC50,HeLa; [4],36.1 µM
same,IC50,PC-3; [5],76.5 µM
same,IC50,[2]; [6],43.9 µM
same,IC50,MCF7; [7],83.1 µM
CN(C)C(=S)SCC1=CC(=O)OC1,IC50,[1]; [3],7.55 µM
same,IC50,HeLa; [4],> 50 µg/mL
same,IC50,PC-3; [5],> 50 µg/mL
same,IC50,[2]; [6],> 50 µg/mL
same,IC50,MCF7; [7],159 µM
O=C1OCC=C1CSC(=S)N1CCCC1,IC50,[1]; [3],14.4 µM
same,IC50,HeLa; [4],2.63 µM
same,IC50,PC-3; [5],114 µM
same,IC50,[2]; [6],31.4 µM
same,IC50,MCF7; [7],56.4 µM
O=C1CC2(CO1)CSC(=S)N2c1ccccc1 (centres undefined),IC50,[1]; [3],128 µM
same,IC50,HeLa; [4],18 µM
same,IC50,PC-3; [5],> 50 µg/mL
same,IC50,[2]; [6],101 µM
same,IC50,MCF7; [7],134 µM
O=c1[nH]cc(F)c(=O)[nH]1 [FLUOROURACIL],IC50,[1]; [3],20.3 µM
same,IC50,HeLa; [4],41.5 µM
same,IC50,PC-3; [5],29.3 µM
same,IC50,[2]; [6],26.9 µM
same,IC50,MCF7; [7],7.54 µM
CC(C)NC(=S)SCC1=CCOC1=O,IC50,[1]; [3],59.4 µM
same,IC50,HeLa; [4],137 µM
same,IC50,PC-3; [5],49.4 µM
same,IC50,[2]; [6],108 µM
same,IC50,MCF7; [7],134 µM
O=C1OCC=C1CSC(=S)NCc1ccccc1,IC50,[1]; [3],34.3 µM
same,IC50,HeLa; [4],15.1 µM
same,IC50,PC-3; [5],13.7 µM
same,IC50,[2]; [6],20.1 µM
same,IC50,MCF7; [7],31.9 µM
O=C1OCC=C1CSC(=S)Nc1ccccc1,IC50,[1]; [3],16.2 µM
same,IC50,HeLa; [4],111 µM
same,IC50,PC-3; [5],186 µM
same,IC50,[2]; [6],95.3 µM
same,IC50,MCF7; [7],89.9 µM
CC(C)N(C(=S)SCC1=CC(=O)OC1)C(C)C,IC50,[1]; [3],49.2 µM
same,IC50,HeLa; [4],28.5 µM
same,IC50,PC-3; [5],> 50 µg/mL
same,IC50,[2]; [6],> 50 µg/mL
same,IC50,MCF7; [7],> 50 µg/mL
O=C1OCC=C1CSC(=S)N1CCOCC1,IC50,[1]; [3],26 µM
same,IC50,HeLa; [4],2.43 µM
same,IC50,PC-3; [5],48.8 µM
same,IC50,[2]; [6],37.9 µM
same,IC50,MCF7; [7],60.3 µM
O=C1CC2(CO1)CSC(=S)N2c1ccc(Cl)cc1 (centres undefined),IC50,[1]; [3],32.6 µM
same,IC50,HeLa; [4],> 50 µg/mL
same,IC50,PC-3; [5],> 50 µg/mL
same,IC50,[2]; [6],> 50 µg/mL
same,IC50,MCF7; [7],> 50 µg/mL
